According to ChEMBL document CHEMBL1133943, “N-hydroxyl derivatives of guanidine based drugs as enzymatic NO donors” (Bioorg Med Chem Lett, 2001):

Assays:
Type in all cases: functional
[1] = molecular target: Nitric oxide synthase, inducible (Homo sapiens) (UniProt P35228); experiment: NO releasing ability of compound measured through formation of nitrite using iNOS (nitric oxide synthases)
Method in brief: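 Purified iNOS (0.5 unit) incubated with 1 mM substrate in 50 mM HEPES pH 7.4 with 100 µM NADPH, 4 µM FAD, 4 µM FMN, 6 µM BH4, 400 µM DTT, SOD, catalase and 1 mM magnesium acetate; shaken at 37 °C. Quenched with ethanol for ≥1 h at room temperature, then Griess reagent; A548 converted via NaNO2 calibration in enzyme-free mixtures.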

[2] = molecular target: Nitric oxide synthase 1 (Rattus norvegicus) (UniProt P29476); experiment: NO releasing ability of compound measured through formation of nitrite using nNOS (nitric oxide synthases)
Nitric oxide synthase 1 (Rattus norvegicus), sequence (P29476 whole entry): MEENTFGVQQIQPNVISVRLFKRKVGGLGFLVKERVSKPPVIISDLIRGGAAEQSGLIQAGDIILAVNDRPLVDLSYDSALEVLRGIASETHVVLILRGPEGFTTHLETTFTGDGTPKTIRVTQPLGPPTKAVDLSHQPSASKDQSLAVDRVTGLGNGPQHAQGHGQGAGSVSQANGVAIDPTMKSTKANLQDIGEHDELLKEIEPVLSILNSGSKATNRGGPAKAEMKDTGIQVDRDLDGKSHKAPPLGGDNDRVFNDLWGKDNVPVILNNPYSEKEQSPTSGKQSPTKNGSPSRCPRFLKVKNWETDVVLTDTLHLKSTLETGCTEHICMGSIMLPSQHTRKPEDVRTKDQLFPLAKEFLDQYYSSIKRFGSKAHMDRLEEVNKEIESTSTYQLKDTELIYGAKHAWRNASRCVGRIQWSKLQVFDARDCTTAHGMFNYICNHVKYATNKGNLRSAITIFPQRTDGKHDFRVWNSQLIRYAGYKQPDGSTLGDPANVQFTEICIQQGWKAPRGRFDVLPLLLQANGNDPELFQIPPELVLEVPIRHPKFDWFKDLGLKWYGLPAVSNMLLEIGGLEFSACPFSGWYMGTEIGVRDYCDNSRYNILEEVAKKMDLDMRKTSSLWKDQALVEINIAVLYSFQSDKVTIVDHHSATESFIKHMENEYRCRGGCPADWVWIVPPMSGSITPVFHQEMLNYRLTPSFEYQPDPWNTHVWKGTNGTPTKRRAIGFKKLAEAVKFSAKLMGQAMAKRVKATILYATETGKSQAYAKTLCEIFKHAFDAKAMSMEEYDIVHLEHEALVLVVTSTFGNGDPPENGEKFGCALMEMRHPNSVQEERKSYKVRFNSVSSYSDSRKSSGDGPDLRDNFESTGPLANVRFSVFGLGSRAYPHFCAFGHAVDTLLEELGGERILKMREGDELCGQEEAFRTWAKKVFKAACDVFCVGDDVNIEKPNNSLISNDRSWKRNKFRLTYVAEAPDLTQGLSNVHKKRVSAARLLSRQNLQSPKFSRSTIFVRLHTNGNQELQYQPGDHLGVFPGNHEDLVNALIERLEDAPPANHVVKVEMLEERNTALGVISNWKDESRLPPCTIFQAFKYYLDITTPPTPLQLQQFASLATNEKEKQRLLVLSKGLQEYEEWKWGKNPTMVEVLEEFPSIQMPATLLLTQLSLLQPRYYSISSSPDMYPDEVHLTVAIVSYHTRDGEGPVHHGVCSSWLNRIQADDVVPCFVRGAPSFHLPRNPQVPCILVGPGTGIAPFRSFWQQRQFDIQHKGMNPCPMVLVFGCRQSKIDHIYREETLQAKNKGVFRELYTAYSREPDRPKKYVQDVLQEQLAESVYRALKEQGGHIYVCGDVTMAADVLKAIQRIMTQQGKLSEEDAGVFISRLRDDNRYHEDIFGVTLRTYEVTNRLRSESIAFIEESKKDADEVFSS
Method in brief: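 Purified nNOS (0.5 unit) incubated with 1 mM substrate in 50 mM HEPES pH 7.4, 500 µL final volume. Mix held 100 µM NADPH, 4 µM FAD, 4 µM FMN, 6 µM BH4, 400 µM DTT, SOD, catalase, 1 mM CaCl2 and 10 µg/mL CaM; shaken at 37 °C. Ethanol quench, then Griess nitrite read at 548 nm against NaNO2 calibration without enzyme. L-arginine as control.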

[3] = molecular target: Nitric oxide synthase 1 (Homo sapiens) (UniProt P29475); experiment: NO releasing ability of compound measured through formation of nitrite using neuronal nitric oxide synthase
Nitric oxide synthase 1 (Homo sapiens), sequence (P29475 whole entry): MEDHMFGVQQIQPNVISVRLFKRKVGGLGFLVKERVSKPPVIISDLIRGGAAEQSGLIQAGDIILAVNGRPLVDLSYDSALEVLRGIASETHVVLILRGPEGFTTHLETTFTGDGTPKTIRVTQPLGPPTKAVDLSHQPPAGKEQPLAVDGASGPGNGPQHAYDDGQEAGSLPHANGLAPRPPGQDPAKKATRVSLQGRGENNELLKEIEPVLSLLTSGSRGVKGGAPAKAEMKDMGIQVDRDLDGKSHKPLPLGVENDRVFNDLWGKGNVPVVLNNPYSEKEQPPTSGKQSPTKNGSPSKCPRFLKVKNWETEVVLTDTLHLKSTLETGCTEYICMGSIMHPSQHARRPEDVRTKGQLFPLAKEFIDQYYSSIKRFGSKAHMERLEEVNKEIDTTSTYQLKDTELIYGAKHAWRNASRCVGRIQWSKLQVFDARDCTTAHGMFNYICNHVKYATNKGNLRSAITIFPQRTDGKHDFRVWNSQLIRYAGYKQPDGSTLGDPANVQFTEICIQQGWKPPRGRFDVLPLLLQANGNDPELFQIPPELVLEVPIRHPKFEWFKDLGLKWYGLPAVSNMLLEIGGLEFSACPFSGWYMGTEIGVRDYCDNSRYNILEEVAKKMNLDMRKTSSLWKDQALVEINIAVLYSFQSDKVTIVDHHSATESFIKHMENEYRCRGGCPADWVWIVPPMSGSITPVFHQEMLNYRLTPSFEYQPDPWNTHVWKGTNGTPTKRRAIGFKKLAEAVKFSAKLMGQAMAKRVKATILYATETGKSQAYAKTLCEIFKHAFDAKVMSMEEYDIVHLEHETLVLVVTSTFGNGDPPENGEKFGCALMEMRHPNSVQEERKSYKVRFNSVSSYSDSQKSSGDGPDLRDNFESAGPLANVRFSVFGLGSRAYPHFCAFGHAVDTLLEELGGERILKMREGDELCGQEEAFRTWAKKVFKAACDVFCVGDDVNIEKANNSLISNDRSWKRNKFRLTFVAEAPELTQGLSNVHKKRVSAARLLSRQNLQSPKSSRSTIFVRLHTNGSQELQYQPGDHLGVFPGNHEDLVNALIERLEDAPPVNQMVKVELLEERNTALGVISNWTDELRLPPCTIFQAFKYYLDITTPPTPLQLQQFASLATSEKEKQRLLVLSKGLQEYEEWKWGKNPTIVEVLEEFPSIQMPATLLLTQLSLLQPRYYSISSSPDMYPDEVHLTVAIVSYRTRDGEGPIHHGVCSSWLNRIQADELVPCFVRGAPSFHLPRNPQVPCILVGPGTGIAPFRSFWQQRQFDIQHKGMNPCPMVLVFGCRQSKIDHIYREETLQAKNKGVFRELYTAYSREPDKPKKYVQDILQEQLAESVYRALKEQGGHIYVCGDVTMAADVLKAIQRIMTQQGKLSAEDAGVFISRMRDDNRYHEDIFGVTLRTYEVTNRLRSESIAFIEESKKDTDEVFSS
Method in brief: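 Incubation with nNOS (0.5 unit) in 50 mM HEPES pH 7.4 at 37 °C, shaken. Mixture: 1 mM substrate, 100 µM NADPH, 4 µM FAD, 4 µM FMN, 6 µM BH4, 400 µM DTT, 100 units SOD, 50 units catalase, 1 mM CaCl2, 10 µg/mL calmodulin. Quenched with ethanol, ≥1 h at room temperature, then Griess reagent, A548. Nitrite is quantified against NaNO2 standards made in enzyme-free mixtures. L-arginine is the reference substrate.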

[4] = Effect of incubation conditions on the formation of NO2 from the oxidation of compound in the presence of nNOS
Method in brief: (§1)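 Base NOS reaction varied by component: 1 mM substrate, 50 mM HEPES pH 7.4, 100 µM NADPH, 4 µM FAD, 4 µM FMN, 6 µM BH4, 400 µM DTT, SOD, catalase, 0.5 unit NOS, shaken at 37 °C for the indicated time. Nitrite determined by Griess reaction after ethanol quench, absorbance 548 nm, with NaNO2 calibration curves lacking enzyme.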

[5] = Effect of incubation conditions on the formation of NO2 from the oxidation of compound in the presence of NADPH; method in brief: as §1
[6] = Effect of incubation conditions on the formation of NO2 from the oxidation of compound in the presence of complete system; method in brief: as §1
[7] = Effect of incubation conditions on the formation of NO2 from the oxidation of compound in the presence of BH4; method in brief: as §1
[8] = Effect of incubation conditions on the formation of NO2 from the oxidation of compound in the presence of NO2-L-Arg; method in brief: as §1

Nitric oxide synthase, inducible (Homo sapiens), sequence (P35228 whole entry): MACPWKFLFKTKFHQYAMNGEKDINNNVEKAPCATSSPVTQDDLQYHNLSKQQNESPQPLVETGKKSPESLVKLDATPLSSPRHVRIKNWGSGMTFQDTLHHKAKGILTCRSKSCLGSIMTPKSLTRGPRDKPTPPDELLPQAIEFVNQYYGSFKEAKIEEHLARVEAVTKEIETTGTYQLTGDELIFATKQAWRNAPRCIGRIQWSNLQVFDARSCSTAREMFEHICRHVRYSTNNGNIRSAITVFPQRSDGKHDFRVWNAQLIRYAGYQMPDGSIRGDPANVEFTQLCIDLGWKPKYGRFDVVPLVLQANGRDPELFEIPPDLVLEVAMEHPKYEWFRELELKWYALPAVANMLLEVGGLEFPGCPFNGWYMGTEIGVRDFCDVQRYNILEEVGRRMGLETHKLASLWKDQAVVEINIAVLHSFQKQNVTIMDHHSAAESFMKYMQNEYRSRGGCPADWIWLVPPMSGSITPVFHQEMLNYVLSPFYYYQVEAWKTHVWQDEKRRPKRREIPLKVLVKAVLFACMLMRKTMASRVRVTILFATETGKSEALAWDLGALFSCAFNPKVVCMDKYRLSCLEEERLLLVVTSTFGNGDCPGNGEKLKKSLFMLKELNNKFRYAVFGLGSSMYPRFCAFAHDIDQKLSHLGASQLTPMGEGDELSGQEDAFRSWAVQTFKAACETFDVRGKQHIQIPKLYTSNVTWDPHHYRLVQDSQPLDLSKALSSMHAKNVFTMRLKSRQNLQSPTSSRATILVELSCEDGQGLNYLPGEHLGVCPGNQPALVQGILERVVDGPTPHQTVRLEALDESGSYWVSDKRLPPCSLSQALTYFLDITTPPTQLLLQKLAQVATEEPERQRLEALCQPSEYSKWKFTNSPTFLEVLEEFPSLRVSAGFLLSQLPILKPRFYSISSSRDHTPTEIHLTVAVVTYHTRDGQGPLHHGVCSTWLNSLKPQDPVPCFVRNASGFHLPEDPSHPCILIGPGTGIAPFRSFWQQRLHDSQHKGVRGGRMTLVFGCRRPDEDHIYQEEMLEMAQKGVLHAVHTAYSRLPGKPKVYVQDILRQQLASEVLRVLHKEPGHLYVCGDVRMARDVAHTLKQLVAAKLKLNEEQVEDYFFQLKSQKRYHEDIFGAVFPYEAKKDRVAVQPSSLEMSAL

## N/C(=N\O)NCCN1CCCCCCC1
[1]
  Activity: 0.2 µM
[2]
  Activity: 0.3 µM

## N=C(N)NCCN1CCCCCCC1
[1]
  Activity: < 0.1 µM
[2]
  Activity: < 0.1 µM

## N=C(N)NCCC[C@H](N)C(=O)O
[3]
  Activity: 14.5 µM

## N/C(=N/CC1COC2(CCCCC2)O1)NO (stereo not drawn)
[1]
  Activity: 1.6 µM
[4]
  residual activity: < 2%
[2]
  Activity: 1.2 µM
[5]
  residual activity: 18%
[6]
  residual activity: 100%
[7]
  residual activity: 30%
[8]
  residual activity: 50%

## N=C(N)NCC1COc2ccccc2O1 (stereo not drawn)
[1]
  Activity: < 0.1 µM
[2]
  Activity: < 0.1 µM

## N/C(=N/CC1COc2ccccc2O1)NO (stereo not drawn)
[1]
  Activity: 0.9 µM
[2]
  Activity: 0.8 µM

## N=C(N)NCC1COC2(CCCCC2)O1 (stereo not drawn)
[1]
  Activity: < 0.1 µM
[2]
  Activity: < 0.1 µM
